The values below come from ChEMBL document CHEMBL3046604, “Synthesis and fungistatic activity of new groups of 2,4-dihydroxythiobenzoyl derivatives against phytopathogenic fungi” (J Agric Food Chem, 2003).

Data set [1] is described as follows: Lipophilicity, log K of the compound in methanol-water mixture by HPLC. It is filed as physicochemical. Put shortly:
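Reversed-phase HPLC on a Hypersil BDS C18 column (5 µm, 150 × 4.6 mm) with UV detection at 320 nm. Samples were dissolved in methanol. Mobile phase was methanol at varying volume fractions in 10 mM acetate buffer pH 4, run at 1 mL/min and room temperature. Dead time was taken from injection of acetone dissolved in water.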

In data set [2] the test system is Alternaria alternata. Put plainly: Fungistatic activity against Alternaria alternata assessed as mycelial growth inhibition at 200 ug/ml after 4 to 8 days relative to control. It is filed as functional. The following applies: for inhibition of growth at 200 µg/mL: read-out: GI. Summed up:
(§1)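 Compound solutions or suspensions were diluted into PDA agar to final 200 or 20 µg/mL and poured into Petri dishes. Once the agar set, mycelium-covered agar disks of the fungus were placed at three sites on the surface. Linear colony growth was measured after 4-8 days, depending on the culture. Inhibition J = [(C − T)/C] × 100 versus untreated control, reported on a four-degree scale.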

For data set [3], the system named is Blumeria graminis. The experiment in a line: Fungistatic activity against Blumeria graminis infested wheat seedling assessed as inhibition of fungal infection at 1000 ug/ml applied as spray after 7 to 14 days under green house conditions relative to control. The format is functional. Put shortly:
(§2)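 Greenhouse test on healthy wheat seedlings with Erysiphe graminis. At the well-developed first-leaf stage, plants were sprayed with compound solution at 1000 or 500 µg/mL, 10 mL of solution per treatment, with three repeats in 9 cm paraffin cups.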

Data set [4] deals with Phytophthora cactorum. The experiment in a line: Fungistatic activity against Phytophthora cactorum assessed as mycelial growth inhibition at 20 ug/ml after 4 to 8 days relative to control. It is filed as functional. The following applies: for inhibition of growth at 20 µg/mL: read-out: GI. Put shortly: as §1
For data set [5], the system named is Rhizoctonia solani. The experiment in a line: Fungistatic activity against Rhizoctonia solani assessed as mycelial growth inhibition at 20 ug/ml after 4 to 8 days relative to control. It is filed as functional. The following applies: for inhibition of growth at 20 µg/mL: read-out: GI. Summed up: as §1
The subject of data set [6] is Botrytis cinerea. The experiment in a line: Fungistatic activity against Botryotinia fuckeliana assessed as mycelial growth inhibition at 20 ug/ml after 4 to 8 days relative to control. The format is functional. The note with it: for inhibition of growth at 20 µg/mL: read-out: GI. Put shortly: as §1
Data set [7] relates to Alternaria alternata. Put plainly: Fungistatic activity against Alternaria alternata assessed as mycelial growth inhibition at 20 ug/ml after 4 to 8 days relative to control. The format is functional. The note with it: for inhibition of growth at 20 µg/mL: read-out: GI. Put shortly: as §1
In data set [8] the test system is Blumeria graminis. Put plainly: Fungistatic activity against Blumeria graminis infested wheat seedling assessed as inhibition of fungal infection at 500 ug/ml applied as spray after 7 to 14 days under green house conditions relative to control. The format is functional. Put shortly:
as §2

Data set [9] has as its system Botrytis cinerea. Put plainly: Fungistatic activity against Botryotinia fuckeliana assessed as mycelial growth inhibition at 200 ug/ml after 4 to 8 days relative to control. It is filed as functional. The following applies: for inhibition of growth at 200 µg/mL: read-out: GI. Put shortly: as §1
Data set [10] relates to Fusarium culmorum. Put plainly: Fungistatic activity against Fusarium culmorum assessed as mycelial growth inhibition at 20 ug/ml after 4 to 8 days relative to control. It is filed as functional. The following applies: for inhibition of growth at 20 µg/mL: read-out: GI. Put shortly: as §1
In data set [11] the test system is Fusarium culmorum. Put plainly: Fungistatic activity against Fusarium culmorum assessed as mycelial growth inhibition at 200 ug/ml after 4 to 8 days relative to control. The format is functional. The note with it: for inhibition of growth at 200 µg/mL: read-out: GI. Summed up: as §1
Data set [12] concerns Phytophthora cactorum. Put plainly: Fungistatic activity against Phytophthora cactorum assessed as mycelial growth inhibition at 200 ug/ml after 4 to 8 days relative to control. It is filed as functional. The following applies: for inhibition of growth at 200 µg/mL: read-out: GI. Summed up:
as §1

Data set [13] deals with Rhizoctonia solani. Put plainly: Fungistatic activity against Rhizoctonia solani assessed as mycelial growth inhibition at 200 ug/ml after 4 to 8 days relative to control. The format is functional. The following applies: for inhibition of growth at 200 µg/mL: read-out: GI. Summed up:
as §1

Calls of active or inactive are those of the source. No cut-off for these calls is given here.

Take `CCOC(=O)c1c(C)csc1NC(=S)c1ccc(O)cc1O`: the “log K” value in [1] was -0.28.
Consider `Oc1ccc(C(=S)Nc2cc(C(F)(F)F)ccc2N2CCOCC2)c(O)c1`, for which the inhibition of growth at 200 µg/mL is 21% in data set [2]; 21% in data set [9]; 21% in data set [11]; 41% in data set [12]; 0% in [13]. In addition, the inhibition (in general, the drop in the measured response relative to a control, in per cent) at 1000 µg/mL in data set [3] is 0%. The inhibition of growth at 20 µg/mL in data set [4], in [5], in [6], in [7] and in data set [10] was 0% in each case. Moreover, the “log K” value in [1] was 0.035. Also, the inhibition at 500 µg/mL in data set [8] was found to be 0%.
`CCOc1ccc(C(=O)NNC(=S)c2ccc(O)cc2O)cc1`: in data set [1], the “log K” value was determined as 0.352.
As to `O=C(CC(=O)c1ccc(NC(=S)c2ccc(O)cc2O)cc1)Nc1ccccc1Cl`, in data set [1], the “log K” value is given as -0.29.
Consider `Oc1ccc(C(=S)NNC(=S)Nc2ccc(F)cc2)c(O)c1`, for which the inhibition of growth at 200 µg/mL in data set [2] stood at 21%; in [9], 0%; in data set [11], 0%; in data set [12], 0%; in data set [13], 0%. Besides, the inhibition at 1000 µg/mL in data set [3] turned out to be 0%. Moreover, the inhibition of growth at 20 µg/mL in data set [4], in data set [5], in data set [6], in data set [7] and in [10] was 0% in each case. Moreover, the “log K” value in [1] amounted to 0.24. For the same molecule, the inhibition at 500 µg/mL in data set [8] was determined as 0%.
Take `Oc1ccc(C(=S)n2nnc3cc(Cl)ccc32)c(O)c1`: the inhibition of growth at 200 µg/mL in data set [2], in [9], in [11], in data set [12] and in [13] was 81% in each case. The inhibition at 1000 µg/mL in data set [3] turned out to be 21%. Further, the inhibition of growth at 20 µg/mL in data set [4] was determined as 21%; in [5], 21%; in data set [6], 21%; in data set [7], 0%; in [10], 0%. For the same molecule, the “log K” value in data set [1] is given as 0.936. In data set [8], the inhibition at 500 µg/mL is 0%.
On to `Oc1ccc(C(=S)NN=C2c3ccccc3-c3ccccc32)c(O)c1`, for which the inhibition of growth at 200 µg/mL is 41% in [2]; 21% in data set [9]; 0% in [11]; 41% in data set [12]; 0% in data set [13]. Moreover, the inhibition at 1000 µg/mL in [3] came to 0%. For the same molecule, the inhibition of growth at 20 µg/mL in [4], in [5], in data set [6], in data set [7] and in [10] was 0% in each case. Also, the “log K” value in [1] is given as 0.232. The inhibition at 500 µg/mL in data set [8] was 0%.
As for `Oc1ccc(C(=S)NNc2nncc3ccccc23)c(O)c1`, the “log K” value in data set [1] came to 0.228.
Regarding `O=C(NNC(=S)c1ccc(O)cc1O)c1ccncc1`, the “log K” value in data set [1] is recorded as -0.21.
Consider `Oc1ccc(C(=S)Nc2ccc(OCc3ccccc3)cc2)c(O)c1`, for which the inhibition of growth at 200 µg/mL is 61% in data set [2]; 61% in data set [9]; 21% in [11]; 41% in data set [12]; 41% in data set [13]. For the same molecule, the inhibition at 1000 µg/mL in [3] was 21%. Moreover, the inhibition of growth at 20 µg/mL in data set [4] was 0%; in [5], 0%; in data set [6], 21%; in data set [7], 0%; in [10] it was 0%. In data set [1], the “log K” value was determined as 0.423. Besides, the inhibition at 500 µg/mL in data set [8] worked out at 0%.
In the case of `Oc1ccc(C(=S)NNC(=S)Nc2cccc(Cl)c2)c(O)c1`, the inhibition of growth at 200 µg/mL in data set [2] is 0%; in [9], 0%; in data set [11] it was 0%; in data set [12], 61%; in [13], 0%. In addition, the inhibition at 1000 µg/mL in [3] was 0%. In addition, the inhibition of growth at 20 µg/mL in data set [4], in [5], in data set [6], in data set [7] and in data set [10] was 0% in each case. For the same molecule, the “log K” value in data set [1] is given as 0.229. Besides, in data set [8], the inhibition at 500 µg/mL is 0%.
`O=C(OC/C=C/c1ccccc1)c1ccccc1NC(=S)c1ccc(O)cc1O`: the inhibition of growth at 200 µg/mL in data set [2] was determined as 61%; in [9], 61%; in data set [11], 81%; in [12] it was 81%; in data set [13] it was 81%. For the same molecule, the inhibition at 1000 µg/mL in data set [3] turned out to be 21%. The inhibition of growth at 20 µg/mL in [4] worked out at 41%; in data set [5], 21%; in data set [6], 21%; in data set [7], 41%; in [10] it was 41%. Besides, the “log K” value in data set [1] turned out to be 0.488. Further, the inhibition at 500 µg/mL in [8] is 21%.
As to `CC12CC1(C)C(=O)N(c1cc(Cl)cc(Cl)c1)C2=O` (centres undefined) [PROCYMIDONE], the inhibition of growth at 200 µg/mL in [2] and in [9] was 81% each time. For the same molecule, the “growth inhibition (GI)” value in data set [4], in data set [5], in data set [10], in [11], in data set [12] and in data set [13] was “inactive” each time. Besides, the inhibition of growth at 20 µg/mL in data set [6] and in data set [7] was 81% in each case.
On to `Oc1ccc(C(=S)NC(=S)c2cccnc2)c(O)c1`, for which the inhibition of growth at 200 µg/mL in data set [2] worked out at 61%; in data set [9], 81%; in [11], 81%; in data set [12], 81%; in data set [13], 61%. Further, the inhibition at 1000 µg/mL in [3] worked out at 21%. Further, the inhibition of growth at 20 µg/mL in data set [4], in data set [5], in data set [6], in data set [7] and in data set [10] was 0% in each case. Also, in data set [1], the “log K” value was found to be 0.751. Further, in data set [8], the inhibition at 500 µg/mL was determined as 0%.
With `N#CCc1nn(-c2ccccc2)c(NC(=S)c2ccc(O)cc2O)c1C#N`, the inhibition of growth at 200 µg/mL in [2] came out at 41%; in data set [9], 21%; in data set [11], 0%; in [12] it was 61%; in [13], 21%. In addition, in [3], the inhibition at 1000 µg/mL was 21%. Also, the inhibition of growth at 20 µg/mL in data set [4], in data set [5], in [6], in data set [7] and in [10] was 0% in each case. Also, the “log K” value in [1] is given as 0.373. For the same molecule, the inhibition at 500 µg/mL in data set [8] came to 0%.
Regarding `COC(=O)Nc1nc2ccccc2[nH]1` [CARBENDAZIM], the “growth inhibition (GI)” value in data set [2], in data set [6], in data set [7] and in data set [9] was “inactive” in each case. The inhibition of growth at 20 µg/mL in data set [4], in [5] and in data set [10] was 81% throughout. For the same molecule, the inhibition of growth at 200 µg/mL in data set [11], in data set [12] and in [13] was 81% in each case.
Turning to `COc1ccc(COC(=O)NNC(=S)c2ccc(O)cc2O)cc1`, the “log K” value in data set [1] stood at 0.103.
As for `Oc1ccc(C(=S)NC2=NN(c3ccccc3)CC2)c(O)c1`, the “log K” value in data set [1] was determined as 0.643.
